According to BindingDB's records for doi:10.1021/jm00069a013 (University of North Carolina, 1993):
Counter-ions that a name gives are not always drawn.

Key:
[1] = Binding affinity against sigma receptor from guinea pig brain (minus cerebellum) homogenates, using [3H]ditolylguanidine (DTG) as radioligand.
Summary of the method: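 Competition binding with whole guinea pig brain (minus cerebellum) homogenates in 10 mM Tris-HCl without added cations. Nonspecific binding was defined by 10 μM haloperidol. Concentrations were tested in duplicate, with three replications. IC50 values came from curve fitting.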

[2] = Binding affinity against sigma receptor from guinea pig brain (minus cerebellum) homogenates, using the novel [3H]-(+/-)-4 as radioligand

Row | SMILES | IC50 [1] | IC50 [2]
1 | CCN(CC)C1Cc2ccccc2C(c2ccccc2)C1 (trans isomer) | 207 nM | 4.5 nM
2 | CN(C)[C@H]1CCc2ccccc2[C@H]1c1ccccc1 [Dimethyl-(1-phenyl-1,2,3,4-tetrahydro-naphthalen-2-yl)-amine] | 3340 nM | 2760 nM
3 | CN(C)C1Cc2ccccc2C(c2ccccc2)C1 (stereo not drawn) [cis-Dimethyl-(4-phenyl-1,2,3,4-tetrahydro-naphthalen-2-yl)-amine; hydrochloride] | 960 nM | 
4 | NC1Cc2ccccc2C(c2ccccc2)C1 (stereo not drawn) [trans-4-Phenyl-1,2,3,4-tetrahydro-naphthalen-2-ylamine; hydrochloride] | > 10000 nM | 
5 | C=CCNC1Cc2ccccc2C(c2ccccc2)C1 (stereo not drawn) [trans-Allyl-(4-phenyl-1,2,3,4-tetrahydro-naphthalen-2-yl)-amine; hydrochloride] |  | 117 nM
6 | C=CCN(C)C1Cc2ccccc2C(c2ccccc2)C1 (stereo not drawn) [trans-Allyl-methyl-(4-phenyl-1,2,3,4-tetrahydro-naphthalen-2-yl)-amine; hydrochloride] | 1550 nM | 
7 | C=CCN(CC=C)C1Cc2ccccc2C(c2ccccc2)C1 (stereo not drawn) [trans-Diallyl-(4-phenyl-1,2,3,4-tetrahydro-naphthalen-2-yl)-amine; hydrochloride] | 538 nM | 27 nM
